# Source: ChEMBL document CHEMBL2040781, “Design, synthesis, and biological evaluation of chromone-based p38 MAP kinase inhibitors” (J Med Chem, 2011)
# pIC50: −log10 of the molar value. The source made the active and inactive calls. No cut-off for these calls is given here.
# Assays:
# [1] = target: Interleukin-1 receptor-associated kinase 4 (Homo sapiens) (UniProt Q9NWZ3); assay: Inhibition of human IRAK4 assessed as remaining activity at 0.8 uM after 40 mins by scintillation counting
# [2] = target: Mitogen-activated protein kinase 13 (Homo sapiens) (UniProt O15264); assay: Inhibition of human SAPK4 assessed as remaining activity at 0.8 uM after 40 mins by scintillation counting
# [3] = target: CDK9/cyclin T1 (Homo sapiens) (UniProt O60563+P50750); assay: Inhibition of human CDK9/cyclin T1 assessed as remaining activity at 0.8 uM after 40 mins by scintillation counting; format: protein-complex assay
# [4] = target: Ribosomal protein S6 kinase alpha-4 (Homo sapiens) (UniProt O75676); assay: Inhibition of human MSK2 assessed as remaining activity at 0.8 uM after 40 mins by scintillation counting
# [5] = target: Cyclin-dependent kinase 7/ cyclin H (Homo sapiens) (UniProt P51946+P50613); assay: Inhibition of human CDK7/cyclinH/MAT1 assessed as remaining activity at 0.8 uM after 40 mins by scintillation counting; format: protein-complex assay
# [6] = target: Ribosomal protein S6 kinase alpha-1 (Homo sapiens) (UniProt Q15418); assay: Inhibition of human Rsk1 assessed as remaining activity at 0.8 uM after 40 mins by scintillation counting
# [7] = target: Aurora kinase A (Homo sapiens) (UniProt O14965); assay: Inhibition of human Aurora-A assessed as remaining activity at 0.8 uM after 40 mins by scintillation counting
# [8] = target: Tyrosine-protein kinase Lyn (Homo sapiens) (UniProt P07948); assay: Inhibition of human Lyn assessed as remaining activity at 0.8 uM after 40 mins by scintillation counting
# MCF7 [9] = assay: Antiproliferative activity against human MCF7 cells at 1 uM after 4 hrs by prestoblue cell viability assay; format: functional, cell-based
# [10] = target: MAP kinase-interacting serine/threonine-protein kinase 2 (Homo sapiens) (UniProt Q9HBH9); assay: Inhibition of human Mnk2 assessed as remaining activity at 0.8 uM after 40 mins by scintillation counting
# [11] = target: Serine/threonine-protein kinase 10 (Homo sapiens) (UniProt O94804); assay: Inhibition of human LOK assessed as remaining activity at 0.8 uM after 40 mins by scintillation counting
# [12] = target: Cyclin-dependent kinase 2/cyclin A (Homo sapiens) (UniProt P24941+P20248+P78396); assay: Inhibition of human CDK2/cyclinA assessed as remaining activity at 0.8 uM after 40 mins by scintillation counting; format: protein-complex assay
# [13] = target: Epidermal growth factor receptor (Homo sapiens) (UniProt P00533); assay: Inhibition of human EGFR assessed as remaining activity at 0.8 uM after 40 mins by scintillation counting
# [14] = target: Serine/threonine-protein kinase PAK 2 (Homo sapiens) (UniProt Q13177); assay: Inhibition of human PAK2 assessed as remaining activity at 0.8 uM after 40 mins by scintillation counting
# [15] = target: Ephrin type-A receptor 5 (Homo sapiens) (UniProt P54756); assay: Inhibition of human EphA5 assessed as remaining activity at 0.8 uM after 40 mins by scintillation counting
# [16] = target: T1, Mitogen-activated protein kinase 14 (Homo sapiens, UniProt Q16539); assay: Inhibition of anisomycin-induced p38alpha MAPK signalling in human MCF7 cells assessed as inhibition of ATF2 activation at 0.5 uM after 30 mins by SDS PAGE analysis; format: cell-based
# Method in brief: (§1)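 MCF-7 cells were preincubated with the compound at the indicated doses for 30 min, then stimulated with 10 μg/mL anisomycin for another 30 min. Total cell lysates were resolved by SDS-PAGE and immunoblotted with antibodies against phosphorylated ATF2, p38 and HSP27, with tubulin as the loading control.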
# [17] = target: T1, Mitogen-activated protein kinase 14; assay: Inhibition of anisomycin-induced p38alpha MAPK signalling in human MCF7 cells assessed as inhibition of HSP27 activation at 0.5 uM after 30 mins by SDS PAGE analysis; format: cell-based; method in brief: as §1
# [18] = target: Serine/threonine-protein kinase 4 (Homo sapiens) (UniProt Q13043); assay: Inhibition of human MST1 assessed as remaining activity at 0.8 uM after 40 mins by scintillation counting
# [19] = target: T1, Mitogen-activated protein kinase 14; assay: Inhibition of p38alpha MAPK after 40 mins by scintillation counting
# [20] = target: Mitogen-activated protein kinase 12 (Homo sapiens) (UniProt P53778); assay: Inhibition of human SAPK3 assessed as remaining activity at 0.8 uM after 40 mins by scintillation counting
# [21] = target: Tyrosine-protein kinase Fyn (Homo sapiens) (UniProt P06241); assay: Inhibition of human Fyn assessed as remaining activity at 0.8 uM after 40 mins by scintillation counting
# [22] = target: MAP kinase-activated protein kinase 2 (Homo sapiens) (UniProt P49137); assay: Inhibition of human MAPKAP-K2 assessed as remaining activity at 0.8 uM after 40 mins by scintillation counting
# [23] = target: Mitogen-activated protein kinase kinase kinase 7 (TAK1) (Homo sapiens) (UniProt O43318); assay: Inhibition of human TAK1 assessed as remaining activity at 0.8 uM after 40 mins by scintillation counting
# [24] = target: Cyclin-dependent kinase 1/cyclin B1 (Homo sapiens) (UniProt P06493+P14635); assay: Inhibition of human CDK1/cyclinB assessed as remaining activity at 0.8 uM after 40 mins by scintillation counting; format: protein-complex assay
# [25] = target: Ribosomal protein S6 kinase beta-1 (Homo sapiens) (UniProt P23443); assay: Inhibition of human p70S6K assessed as remaining activity at 0.8 uM after 40 mins by scintillation counting
# MCF7 [26] = assay: Potentiation of doxorubicin-mediated cytotoxicity in human MCF7 cells at 1 uM after 4 hrs by prestoblue cell viability assay; format: functional, cell-based
# [27] = target: T1, Mitogen-activated protein kinase 14; assay: Inhibition of human SAPK2a assessed as remaining activity at 0.8 uM after 40 mins by scintillation counting
# [28] = target: Calcium/calmodulin-dependent protein kinase type 1 (Homo sapiens) (UniProt Q14012); assay: Inhibition of human CaMKI assessed as remaining activity at 0.8 uM after 40 mins by scintillation counting
# [29] = target: Tyrosine-protein kinase ABL1 (Homo sapiens) (UniProt P00519); assay: Inhibition of human Abl assessed as remaining activity at 0.8 uM after 40 mins by scintillation counting
# [30] = target: Ephrin type-B receptor 4 (Homo sapiens) (UniProt P54760); assay: Inhibition of human EphB4 assessed as remaining activity at 0.8 uM after 40 mins by scintillation counting
# [31] = target: RAC-alpha serine/threonine-protein kinase (Homo sapiens) (UniProt P31749); assay: Inhibition of human PKBalpha assessed as remaining activity at 0.8 uM after 40 mins by scintillation counting
# [32] = target: Mitogen-activated protein kinase 11 (Homo sapiens) (UniProt Q15759); assay: Inhibition of human SAPK2b assessed as remaining activity at 0.8 uM after 40 mins by scintillation counting
# MCF7 [33] = assay: Potentiation of anisomycin-mediated cytotoxicity in human MCF7 cells at 1 uM after 4 hrs by prestoblue cell viability assay; format: functional, cell-based
# [34] = target: Rho-associated protein kinase 1 (Homo sapiens) (UniProt Q13464); assay: Inhibition of human ROCK-I assessed as remaining activity at 0.8 uM after 40 mins by scintillation counting
# T1 sequence (Q16539 whole entry): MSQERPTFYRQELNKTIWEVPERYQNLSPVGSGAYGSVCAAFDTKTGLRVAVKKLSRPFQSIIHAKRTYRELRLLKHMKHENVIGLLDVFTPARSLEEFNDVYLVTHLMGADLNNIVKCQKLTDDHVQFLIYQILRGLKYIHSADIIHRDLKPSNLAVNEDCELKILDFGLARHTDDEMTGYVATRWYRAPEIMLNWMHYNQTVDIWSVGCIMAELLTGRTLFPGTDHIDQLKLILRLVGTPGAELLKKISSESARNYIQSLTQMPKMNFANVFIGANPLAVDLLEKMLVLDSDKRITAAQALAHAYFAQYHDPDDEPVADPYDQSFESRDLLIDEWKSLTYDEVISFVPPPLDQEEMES
# Sequence of Ephrin type-A receptor 5 (Homo sapiens) (P54756 whole entry): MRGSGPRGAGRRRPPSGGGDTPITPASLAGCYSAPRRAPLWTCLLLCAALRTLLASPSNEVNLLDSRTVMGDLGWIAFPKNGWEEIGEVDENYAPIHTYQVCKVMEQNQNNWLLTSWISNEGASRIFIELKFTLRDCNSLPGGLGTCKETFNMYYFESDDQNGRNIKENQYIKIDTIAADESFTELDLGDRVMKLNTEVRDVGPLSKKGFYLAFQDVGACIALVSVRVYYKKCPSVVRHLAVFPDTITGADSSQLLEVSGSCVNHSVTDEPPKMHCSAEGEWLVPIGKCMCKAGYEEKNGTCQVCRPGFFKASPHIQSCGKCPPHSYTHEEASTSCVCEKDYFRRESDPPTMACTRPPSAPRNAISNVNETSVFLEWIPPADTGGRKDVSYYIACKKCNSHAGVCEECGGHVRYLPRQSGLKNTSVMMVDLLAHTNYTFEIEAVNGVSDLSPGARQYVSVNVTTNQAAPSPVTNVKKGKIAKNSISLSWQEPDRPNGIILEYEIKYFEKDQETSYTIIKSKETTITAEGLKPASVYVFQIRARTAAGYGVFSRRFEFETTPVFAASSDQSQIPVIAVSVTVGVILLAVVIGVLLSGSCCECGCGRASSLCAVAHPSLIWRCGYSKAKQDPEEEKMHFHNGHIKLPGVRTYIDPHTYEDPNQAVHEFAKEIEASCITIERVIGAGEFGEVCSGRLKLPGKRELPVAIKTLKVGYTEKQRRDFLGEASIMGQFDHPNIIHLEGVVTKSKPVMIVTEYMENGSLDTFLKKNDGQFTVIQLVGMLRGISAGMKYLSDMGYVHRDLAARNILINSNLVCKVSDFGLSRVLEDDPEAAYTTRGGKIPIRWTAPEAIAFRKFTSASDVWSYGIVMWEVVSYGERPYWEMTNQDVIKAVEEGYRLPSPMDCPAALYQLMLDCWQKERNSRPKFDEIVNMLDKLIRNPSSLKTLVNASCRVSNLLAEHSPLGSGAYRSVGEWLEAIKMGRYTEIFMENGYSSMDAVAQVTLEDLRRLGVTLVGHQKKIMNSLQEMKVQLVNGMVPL
# Sequence of Epidermal growth factor receptor (Homo sapiens) (P00533 whole entry): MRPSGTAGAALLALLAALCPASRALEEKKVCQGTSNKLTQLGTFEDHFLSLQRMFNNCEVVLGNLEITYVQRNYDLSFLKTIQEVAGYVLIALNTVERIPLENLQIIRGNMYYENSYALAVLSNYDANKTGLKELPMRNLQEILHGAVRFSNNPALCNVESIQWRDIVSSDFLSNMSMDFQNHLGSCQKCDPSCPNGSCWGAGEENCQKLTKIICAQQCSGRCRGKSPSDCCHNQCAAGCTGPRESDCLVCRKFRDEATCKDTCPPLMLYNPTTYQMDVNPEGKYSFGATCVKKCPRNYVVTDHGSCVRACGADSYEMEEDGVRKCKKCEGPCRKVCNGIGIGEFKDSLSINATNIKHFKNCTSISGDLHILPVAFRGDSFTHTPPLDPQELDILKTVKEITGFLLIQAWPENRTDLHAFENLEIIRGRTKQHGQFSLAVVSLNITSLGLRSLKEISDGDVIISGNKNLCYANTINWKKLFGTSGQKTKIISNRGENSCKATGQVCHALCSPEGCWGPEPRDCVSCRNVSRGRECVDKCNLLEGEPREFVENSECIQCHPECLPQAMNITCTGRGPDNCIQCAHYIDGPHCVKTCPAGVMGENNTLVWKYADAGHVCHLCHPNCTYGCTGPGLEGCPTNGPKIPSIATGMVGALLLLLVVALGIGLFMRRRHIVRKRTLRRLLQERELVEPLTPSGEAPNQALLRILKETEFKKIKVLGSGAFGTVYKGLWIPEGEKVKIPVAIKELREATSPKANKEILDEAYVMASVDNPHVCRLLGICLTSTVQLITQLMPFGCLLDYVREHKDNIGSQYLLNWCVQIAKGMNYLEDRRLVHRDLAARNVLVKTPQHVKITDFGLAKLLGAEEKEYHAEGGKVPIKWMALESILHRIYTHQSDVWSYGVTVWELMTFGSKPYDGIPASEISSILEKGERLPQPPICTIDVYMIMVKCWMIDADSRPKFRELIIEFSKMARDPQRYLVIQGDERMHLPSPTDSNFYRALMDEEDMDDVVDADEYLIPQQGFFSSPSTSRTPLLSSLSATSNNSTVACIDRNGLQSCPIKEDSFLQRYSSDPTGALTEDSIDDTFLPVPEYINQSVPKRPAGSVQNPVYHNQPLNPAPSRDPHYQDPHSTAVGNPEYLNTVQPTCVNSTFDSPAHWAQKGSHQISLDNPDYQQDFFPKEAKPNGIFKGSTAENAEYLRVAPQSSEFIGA
# Sequence of MAP kinase-activated protein kinase 2 (Homo sapiens) (P49137 whole entry, looked up): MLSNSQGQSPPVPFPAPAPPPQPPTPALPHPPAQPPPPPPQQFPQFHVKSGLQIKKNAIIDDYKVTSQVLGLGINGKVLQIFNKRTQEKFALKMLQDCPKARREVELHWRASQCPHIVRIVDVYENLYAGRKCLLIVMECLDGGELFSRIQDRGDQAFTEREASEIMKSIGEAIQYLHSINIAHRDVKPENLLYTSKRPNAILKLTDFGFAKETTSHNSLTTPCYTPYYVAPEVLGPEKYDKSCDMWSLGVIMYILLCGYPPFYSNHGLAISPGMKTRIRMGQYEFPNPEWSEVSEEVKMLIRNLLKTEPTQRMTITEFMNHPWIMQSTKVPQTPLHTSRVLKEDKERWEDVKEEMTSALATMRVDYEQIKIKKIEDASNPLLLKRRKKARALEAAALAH
# Sequence of Serine/threonine-protein kinase 4 (Homo sapiens) (Q13043 whole entry): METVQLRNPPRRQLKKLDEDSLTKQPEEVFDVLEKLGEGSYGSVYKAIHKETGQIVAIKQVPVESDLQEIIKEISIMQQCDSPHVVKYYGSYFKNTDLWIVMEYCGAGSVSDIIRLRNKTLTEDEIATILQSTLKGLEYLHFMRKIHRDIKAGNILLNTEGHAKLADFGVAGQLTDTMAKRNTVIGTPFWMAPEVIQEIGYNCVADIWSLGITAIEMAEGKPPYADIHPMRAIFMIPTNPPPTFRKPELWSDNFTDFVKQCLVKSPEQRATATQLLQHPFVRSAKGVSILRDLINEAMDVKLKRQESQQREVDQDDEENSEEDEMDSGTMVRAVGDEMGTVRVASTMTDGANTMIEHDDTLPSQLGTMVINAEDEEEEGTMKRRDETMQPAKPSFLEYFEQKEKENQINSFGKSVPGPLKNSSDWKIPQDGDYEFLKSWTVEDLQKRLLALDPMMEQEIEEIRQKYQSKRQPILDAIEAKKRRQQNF
# Sequence of Tyrosine-protein kinase ABL1 (Homo sapiens) (P00519 whole entry): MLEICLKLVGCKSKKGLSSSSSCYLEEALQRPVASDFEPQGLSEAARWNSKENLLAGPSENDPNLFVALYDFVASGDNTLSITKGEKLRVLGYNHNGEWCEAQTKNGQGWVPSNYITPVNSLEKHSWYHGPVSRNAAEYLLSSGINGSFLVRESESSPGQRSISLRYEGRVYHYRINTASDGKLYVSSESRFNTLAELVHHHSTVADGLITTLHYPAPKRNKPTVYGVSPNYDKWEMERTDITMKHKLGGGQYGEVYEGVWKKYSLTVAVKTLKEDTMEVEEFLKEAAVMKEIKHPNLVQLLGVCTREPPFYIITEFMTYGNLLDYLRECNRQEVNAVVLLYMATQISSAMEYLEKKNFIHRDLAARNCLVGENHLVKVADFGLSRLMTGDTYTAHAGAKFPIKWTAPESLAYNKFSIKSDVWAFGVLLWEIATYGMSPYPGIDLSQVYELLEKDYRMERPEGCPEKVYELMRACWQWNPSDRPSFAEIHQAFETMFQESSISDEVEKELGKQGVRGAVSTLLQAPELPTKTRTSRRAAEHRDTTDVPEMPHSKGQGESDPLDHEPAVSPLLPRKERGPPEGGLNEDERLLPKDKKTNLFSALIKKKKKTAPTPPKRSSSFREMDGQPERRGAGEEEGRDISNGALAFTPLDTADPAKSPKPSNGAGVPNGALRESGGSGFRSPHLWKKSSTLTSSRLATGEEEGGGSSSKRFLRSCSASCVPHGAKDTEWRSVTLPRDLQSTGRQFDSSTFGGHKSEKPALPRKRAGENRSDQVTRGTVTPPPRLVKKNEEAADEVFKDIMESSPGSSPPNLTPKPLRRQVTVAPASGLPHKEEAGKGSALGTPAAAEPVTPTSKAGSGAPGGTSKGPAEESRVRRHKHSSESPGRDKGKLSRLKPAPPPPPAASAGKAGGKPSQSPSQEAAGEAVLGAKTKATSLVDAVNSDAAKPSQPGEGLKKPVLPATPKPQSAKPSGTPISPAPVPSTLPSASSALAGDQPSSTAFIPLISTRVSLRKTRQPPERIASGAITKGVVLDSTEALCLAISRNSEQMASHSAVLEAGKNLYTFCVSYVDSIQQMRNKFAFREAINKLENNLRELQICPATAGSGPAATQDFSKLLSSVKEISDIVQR
# Sequence of Mitogen-activated protein kinase 13 (Homo sapiens) (O15264 whole entry): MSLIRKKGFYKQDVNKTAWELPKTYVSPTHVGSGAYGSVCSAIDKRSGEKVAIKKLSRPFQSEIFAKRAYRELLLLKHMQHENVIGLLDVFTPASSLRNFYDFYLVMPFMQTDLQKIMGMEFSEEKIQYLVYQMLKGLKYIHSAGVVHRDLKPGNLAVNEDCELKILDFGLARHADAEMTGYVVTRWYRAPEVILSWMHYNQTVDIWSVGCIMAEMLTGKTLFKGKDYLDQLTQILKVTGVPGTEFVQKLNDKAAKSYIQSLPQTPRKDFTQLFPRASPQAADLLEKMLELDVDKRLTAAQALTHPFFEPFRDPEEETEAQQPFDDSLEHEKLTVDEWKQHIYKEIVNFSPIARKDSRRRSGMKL
Structure (SMILES),Activity [1],Activity [2],Activity [3],Activity [4],Activity [5],Activity [6],Activity [7],Activity [8],Activity (MCF7 [9]),Activity [10],Activity [11],Activity [12],Activity [13],Activity [14],Activity [15],Activity [18],pIC50 [19],Activity [20],Activity [21],Activity [22],other results
O=c1c(-c2ccc(F)cc2)c(-c2ccnc(NC3CCCCC3)c2)oc2ccccc12,95%,112%,93%,95%,101%,104%,107%,98%,inactive,103%,94%,101%,114%,104%,104%,93%,7.47,97%,103%,99%,inhibition [16]: Active; inhibition [17]: Active; Activity [23]: 103%; Activity [24]: 93%; Activity [25]: 102%; Activity (MCF7 [26]): inactive; Activity [27]: -1%; Activity [28]: 96%; Activity [29]: 106%; Activity [30]: 98%; Activity [31]: 107%; Activity [32]: 9%; Activity (MCF7 [33]): inactive; Activity [34]: 106%
CC(C)Nc1cc(-c2oc3ccccc3c(=O)c2-c2ccc(F)cc2)ccn1,91%,104%,96%,89%,100%,104%,104%,101%,inactive,96%,102%,95%,106%,106%,103%,99%,7.77,96%,100%,104%,Activity [23]: 97%; Activity [24]: 95%; Activity [25]: 102%; Activity (MCF7 [26]): inactive; Activity [27]: -3%; Activity [28]: 94%; Activity [29]: 111%; Activity [30]: 97%; Activity [31]: 100%; Activity [32]: -3%; Activity (MCF7 [33]): inactive; Activity [34]: 94%
